How the values were obtained:
[1] = tested on: HEK293; test: Cytotoxicity against HEK293 cells assessed as reduction in cell viability; type: cell-based; details: Homo sapiens
Method in brief: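 MTT viability assay on non-tumorigenic human kidney cells, run by the same protocol as the breast cancer line. Cells were seeded at […] per well in phenol-free DMEM with 5% FBS and left to adhere overnight. Compounds were given at 0.1–100 µM for 24 h, then MTT (5 mg/mL) for 4 h. Cells were lysed in 20% SDS/50% DMF and read at 550 nm (reference 630 nm). Mean ±SE of four independent experiments.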

[2] = Cytotoxicity against human MCF-7TN-R cells assessed as reduction in cell viability after 24 hrs by MTT assay; type: functional, cell-based

Row | SMILES | IC50 [1] | IC50 [2]
1 | CCCCCCCCCCCCCCNC(=O)[C@H](CO)/N=C/c1cccc(C)c1 | 51.1 µM | 82.9 µM
2 | CCCCCCCCCCCCCCNC(=O)[C@H](CO)/N=C/c1cccc([N+](=O)[O-])c1 | 82.7 µM | 104 µM
3 | CCCCCCCCCCCCCCNC(=O)[C@H](CO)/N=C/c1ccc(O)cc1 | 71.7 µM | 19.3 µM
4 | CCCCCCCCCCCCCCNC(=O)[C@H](CO)/N=C/c1cccc(O)c1 | 77.5 µM | 32.6 µM
5 | CCCCCCCCCCCCCCNC(=O)[C@H](CO)/N=C/c1ccc([N+](=O)[O-])cc1 | 49.5 µM | 216 µM
6 | CCCCCCCCCCCCCCNC(=O)[C@H](CO)/N=C/c1ccccc1 |  | 7.67 µM
7 | CCCCCCCCCCCCCCNC(=O)[C@H](CO)NCc1ccccc1OC |  | 100 µM
8 | CCCCCCCCCCCCCCNC(=O)[C@H](CO)/N=C/c1ccccc1Cl | 94.9 µM | 10.3 µM
9 | CCCCCCCCCCCCCCNC(=O)[C@H](CO)/N=C/c1ccccc1O | 80.8 µM | 19 µM
10 | CCCCCCCCCCCCCCNC(=O)[C@H](CO)/N=C/c1cccc(OC)c1 | 77.3 µM | 31.2 µM
11 | CCCCCCCCCCCCCCNC(=O)[C@H](CO)/N=C/c1ccccc1C | 81.1 µM | 87.7 µM
12 | CCCCCCCCCCCCCCNC(=O)[C@H](CO)/N=C/c1ccccc1OC | 79.2 µM | 12.5 µM
13 | CCCCCCCCCCCCCCNC(=O)[C@H](CO)NCc1ccccc1Cl |  | 43.7 µM
14 | CCCCCCCCCCCCCCNC(=O)[C@H](CO)/N=C/c1ccc(OC)cc1 | 81.7 µM | 28.1 µM
15 | CCCCCCCCCCCCCCNC(=O)[C@H](CO)NCc1ccccc1[N+](=O)[O-] |  | 29.4 µM
16 | CCCCCCCCCCCCCCNC(=O)[C@H](CO)/N=C/c1ccc(Cl)cc1 | 77.7 µM | 27.5 µM
17 | CCCCCCCCCCCCCCNC(=O)[C@H](CO)NCc1ccccc1O |  | 75.3 µM
18 | CCCCCCCCCCCCCCNC(=O)[C@H](CO)/N=C/c1cccc(Cl)c1 | 77 µM | 24.1 µM
19 | CCCCCCCCCCCCCCNC(=O)[C@H](CO)/N=C/c1ccccc1[N+](=O)[O-] | 82.6 µM | 21.7 µM
20 | CCCCCCCCCCCCC/C=C/[C@@H](O)[C@H](CO)NC(=O)CCCCCCC |  | 8.59 µM
21 | CCCCCCCCCCCCCCNC(=O)[C@H](CO)/N=C/c1ccc(C)cc1 | 47.3 µM | 102 µM

— ChEMBL document CHEMBL1177667, “Novel anti-viability ceramide analogs: design, synthesis, and structure-activity relationship studies of substituted (S)-2-(benzylideneamino)-3-hydroxy-N-tetradecylpropanamides” (Bioorg Med Chem, 2010)
